In ChEMBL document CHEMBL4049443, “Discovery of 2-[[2-Ethyl-6-[4-[2-(3-hydroxyazetidin-1-yl)-2-oxoethyl]piperazin-1-yl]-8-methylimidazo[1,2-a]pyridin-3-yl]methylamino]-4-(4-fluorophenyl)thiazole-5-carbonitrile (GLPG1690), a First-in-Class Autotaxin Inhibitor Undergoing Clinical Evaluation for the Treatment of Idiopathic Pulmonary …” (J Med Chem, 2017):
pIC50: −log10 of the molar value. Activity calls are given as the source filed them. The calls are words filed in the database; no cut-off is given here.

Tests used:
Mus musculus [1] = experiment: Anti-fibrotic activity in BML-induced pulmonary fibrosis C57BL/6 mouse model assessed as reduction in […] 18:2 content in BALF at 30 mg/kg, po administered bid with 7.5 hrs interval between 2 doses for 21 days measured 2 hrs post last dose on day 21 by LC-MS/MS analysis relative to control; type: functional, organism-based
Procedure, shortened: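 BLM model as above (intranasal 30 μg/50 μL, 21 days oral twice-daily dosing in PEG 200/0.5% MC), satellite groups. Bronchoalveolar lavage with two 0.5 mL ice-cold saline instillations, 2 h after a 30 mg/kg dose. LPA 18:2 by LC−MS/MS; PBS n = 9, BLM-vehicle n = 6, treated n = 7; mean ± SEM, one-way ANOVA with Dunnett's test.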

[2] = Protein binding to dog plasma; type: ADME, cell-free, Canis lupus familiaris; conditions: read-out: PPB
Mus musculus [3] = experiment: Dose normalized Cmax in C57BL/6Rj mouse at 10 mg/kg administered as single dose via oral gavage up to 24 hrs by LC-MS/MS analysis; type: ADME, organism-based; conditions: in vivo
Procedure, shortened: (§1)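 Female C57BL/6Rj mice, 4−5 weeks old, fasted, given one oral gavage in PEG 200/MC 0.5% (25/75 v/v) at 0.3, 1 or 3 mg/mL. Intracardiac blood under isoflurane at 1, 3, 6 and 24 h into Li-heparin; n = 3 per time point. Methanol precipitation, LC−MS/MS against an eight-level calibration curve (LLOQ 4 ng/mL).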

[4] = Tmax in C57BL/6Rj mouse at 10 mg/kg administered as single dose via oral gavage up to 24 hrs by LC-MS/MS analysis; type: ADME, organism-based; conditions: in vivo; procedure, shortened: as §1
Mus musculus [5] = experiment: Dose normalized Cmax in C57BL/6Rj mouse at 3 mg/kg administered as single dose via oral gavage up to 24 hrs by LC-MS/MS analysis; type: ADME, organism-based; conditions: in vivo; procedure, shortened: as §1
[6] = Plasma concentration in C57BL/6Rj mouse at 30 mg/kg administered as single dose via oral gavage after 24 hrs by LC-MS/MS analysis; type: ADME, organism-based; procedure, shortened: as §1
Mus musculus [7] = experiment: In vivo inhibition of ATX in C57BL/6Rj mouse assessed as time for maximum reduction in LPA 18:2 at 3 mg/kg administered as single dose via oral gavage by LC-MS/MS analysis; type: functional
Procedure, shortened: (§2)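 Same single-gavage mouse study (female C57BL/6Rj, PEG 200/MC 0.5% vehicle, n = 3, bled predose and at 1, 3, 6, 24 h); vehicle control group. Plasma (10 μL) precipitated with methanol containing LPA 17:0 internal standard. LPA 18:2 read by LC−MS/MS as peak-area ratio to LPA 17:0. % reduction = 100 − (LPA at time t / mean vehicle LPA at time t × 100).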

[8] = Plasma clearance in mouse at 1 mg/kg, iv; type: ADME, organism-based
Mus musculus [9] = experiment: Dose normalized AUC (0 to 24 hrs) in C57BL/6Rj mouse at 30 mg/kg administered as single dose via oral gavage by LC-MS/MS analysis; type: ADME, organism-based; conditions: in vivo; procedure, shortened: as §1
[10] = Plasma clearance in dog at 1 mg/kg, iv; type: ADME, organism-based, Canis lupus familiaris
Procedure, shortened: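 Dog: from 1 mg/kg oral and intravenous doses. Clearance taken from the intravenous arm.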

Autotaxin = Autotaxin (Mus musculus, UniProt Q9R1E6); experiment: Inhibition of ATX in mouse plasma assessed as reduction in LPA 18:2 production after 2 hrs by LC-MS/MS analysis
[11] = Cmax in C57BL/6Rj mouse at 3 mg/kg administered as single dose via oral gavage up to 24 hrs by LC-MS/MS analysis; type: ADME, organism-based; design: dose 3 mg/kg, route oral; conditions: in vivo; procedure, shortened: as §1
Mus musculus [12] = experiment: Dose normalized AUC (0 to 24 hrs) in C57BL/6Rj mouse at 3 mg/kg administered as single dose via oral gavage by LC-MS/MS analysis; type: ADME, organism-based; conditions: in vivo; procedure, shortened: as §1
Mus musculus [13] = experiment: In vivo inhibition of ATX in C57BL/6Rj mouse assessed as reduction in LPA 18:2 level in plasma at 10 mg/kg administered as single dose via oral gavage by LC-MS/MS analysis; type: functional; procedure, shortened: as §2
[14] = Apparent terminal half life in C57BL/6Rj mouse at 30 mg/kg administered as single dose via oral gavage up to 24 hrs by LC-MS/MS analysis; type: ADME, organism-based; conditions: in vivo, read-out: betat1/2(app) (converted); procedure, shortened: as §1
Mus musculus [15] = experiment: Time at which plasma concentration reach in vitro mouse plasma IC50 in C57BL/6Rj mouse at 3 mg/kg, po administered as single dose via gavage
Mus musculus [16] = experiment: Dose normalized AUC (0 to 24 hrs) in C57BL/6Rj mouse at 10 mg/kg administered as single dose via oral gavage by LC-MS/MS analysis; type: ADME, organism-based; conditions: in vivo; procedure, shortened: as §1
[17] = Protein binding to mouse plasma; type: ADME, cell-free; conditions: read-out: PPB
[18] = Tmax in C57BL/6Rj mouse at 30 mg/kg administered as single dose via oral gavage up to 24 hrs by LC-MS/MS analysis; type: ADME, organism-based; conditions: in vivo
Procedure, shortened: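 Female C57BL/6Rj mice, 4−5 weeks old, given one oral gavage in PEG 200/MC 0.5% (25/75, v/v) at 3 mg/mL; fasted. Intracardiac blood under isoflurane at 1, 3, 6 and 24 h, Li-heparin. Methanol precipitation, LC−MS/MS against eight-level calibration, LLOQ 4 ng/mL. Plasma levels averaged over three mice; noncompartmental analysis for tmax.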

[19] = AUC (0 to 24 hrs) in C57BL/6Rj mouse at 10 mg/kg administered as single dose via oral gavage by LC-MS/MS analysis; type: ADME, organism-based; design: dose 10 mg/kg, time < 24 hr, route oral; conditions: in vivo; procedure, shortened: as §1
Mus musculus [20] = experiment: Anti-fibrotic activity in BML-induced pulmonary fibrosis C57BL/6 mouse model assessed as lung weight at 10 to 30 mg/kg, po administered bid with 7.5 hrs interval between 2 doses for 21 days relative to control; type: functional, organism-based
[21] = Apparent terminal half life in C57BL/6Rj mouse at 10 mg/kg administered as single dose via oral gavage up to 24 hrs by LC-MS/MS analysis; type: ADME, organism-based; conditions: in vivo, read-out: betat1/2(app) (converted); procedure, shortened: as §1
[22] = Cmax in C57BL/6Rj mouse at 10 mg/kg administered as single dose via oral gavage up to 24 hrs by LC-MS/MS analysis; type: ADME, organism-based; design: dose 10 mg/kg, route oral; conditions: in vivo; procedure, shortened: as §1

fraction unbound [2]: < 0.01 | Cmax/dose (Mus musculus [3]): 436 ng/mL/(mg/kg) | Tmax [4]: 1 h | Cmax/dose (Mus musculus [5]): 358 ng/mL/(mg/kg) | concentration at 24 h [6]: 295 ng/mL | clearance [8]: 3.83 mL/min/kg | AUC/dose (Mus musculus [9]): 3374 ng·h/mL/mg/kg | clearance [10]: 2 mL/min/kg | pIC50 (Autotaxin): 6.38 | Cmax [11]: 1080 ng/mL | AUC/dose (Mus musculus [12]): 1851 ng·h/mL/mg/kg | half-life [14]: 3.79 h | AUC/dose (Mus musculus [16]): 2079 ng·h/mL/mg/kg | fraction unbound [17]: < 0.01 | Tmax [18]: 1 h | AUC(0-t) at 24 h [19]: 20800 ng·h/mL | half-life [21]: 2.22 h | Cmax [22]: 4360 ng/mL
SMILES: CCc1nc2c(C)cc(N3CCN(CC(=O)N4CC(O)C4)CC3)cn2c1N(C)c1nc(-c2ccc(F)cc2)c(C#N)s1 [ZIRITAXESTAT]
Activity (Mus musculus [1]): Active | Time (Mus musculus [7]): 3 h | inhibition in vivo at 10 mg/kg (Mus musculus [13]): 90.9% | Time (Mus musculus [15]): 6 h | Activity (Mus musculus [20]): Active
